Reference: ChEMBL document CHEMBL4152279, “Synthesis, cytotoxic evaluation and target identification of thieno[2,3-d]pyrimidine derivatives with a dithiocarbamate side chain at C2 position” (Eur J Med Chem, 2018)
Active and inactive are the calls of the source. No cut-off for these calls is given here.

Legend:
[1] = test system: A549; experiment: Binding affinity to tubulin alpha in human A549 cells immunoblot based based pull down assay; type: cell-based
How it was run: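 A549 lysate in NETN buffer incubated with biotin, biotinylated probe or control probe at 4 °C, then streptavidin Dynabeads 1 h at 4 °C. Beads washed six times, bound proteins run on SDS-PAGE and immunoblotted for α-tubulin.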

[2] = species on record: Sus scrofa; experiment: Binding affinity to porcine tubulin after overnight incubation by streptavidin pull down assay
How it was run: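 Purified porcine neuronal tubulin incubated with biotin, biotinylated probe or control probe in NETN buffer at 4 °C. Streptavidin Dynabeads 1 h at 4 °C, six washes, then SDS-PAGE and α-tubulin immunoblot.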

[3] = test system: A549; experiment: Cell cycle arrest in human A549 cells assessed as accumulation at S phase at cytotoxic IC50 after 24 hrs by propidium iodide staining based flow cytometry (reference value: 32.37 +/- 1.23%); type: functional
[4] = test system: A549; experiment: Cytotoxicity against human A549 cells by MTS assay; type: functional, cell-based
How it was run: (§1)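 MTS read-out (CellTiter 96 AQueous One) of proliferation in A549 or HCT-116 cells grown in DMEM with 10% FBS at 37 °C, 5% CO2. Taxol-resistant A549 cells were exposed for 72 h. Compounds were screened at 30 μM versus vehicle, with ≥50% inhibition counted active. Actives were then tested over a concentration range for IC50. Triplicate wells, three independent experiments, mean ± SD.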

[5] = test system: A549; experiment: Activation of spindle assembly checkpoint in human A549 cells assessed as cells positive for histone H3 phosphorylation at Ser10 residue by measuring mitotic cell population at cytotoxic IC50 after 2 hrs by propidium iodide staining based flow cytometry (reference value: 6.9%); type: functional
[6] = test system: A549; experiment: Activation of spindle assembly checkpoint in human A549 cells assessed as increase in BubR1 phosphorylation at cytotoxic IC50 after 6 to 24 hrs by immunoblot analysis; type: functional, cell-based
[7] = test system: A549; experiment: Antiproliferative activity against human A549 cells after 72 hrs by MTS assay; type: functional, cell-based; conditions: A549, 72 h; how it was run: as §1
[8] = test system: A549; experiment: Activation of spindle assembly checkpoint in human A549 cells assessed as increase in histone H3 phosphorylation at Ser10 residue at cytotoxic IC50 after 12 to 24 hrs by immunoblot analysis; type: functional, cell-based
[9] = test system: A549; experiment: Activation of spindle assembly checkpoint in human A549 cells assessed as mitotic index by measuring cells positive for histone H3 phosphorylation at Ser10 residue at cytotoxic IC50 after 2 hrs by FITC staining based immunofluorescence assay (reference value: 2.67 +/- 0.21); type: functional
[10] = test system: A549; experiment: Induction of DNA damage in human A549 cells assessed as increase in gamma-H2AX level after 12 hrs by immunoblot analysis; type: functional, cell-based
How it was run: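 A549 cells treated for 12 h, with DMSO as diluent; camptothecin at 2 μM for 2 h served as positive control. Total cell lysates were immunoblotted for γ-H2AX (Ser139 phosphorylated H2AX) and pS345 CHK1. Immunofluorescence for γ-H2AX foci with DAPI counterstain was run in parallel.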

[11] = test system: A549; experiment: Cell cycle arrest in human A549 cells assessed as accumulation at G0/G1 phase at 1.5 times cytotoxic IC50 after 24 hrs by propidium iodide staining based flow cytometry (reference value: 46.39 +/- 1.75%); type: functional
[12] = test system: HCT-116; experiment: Cytotoxicity against human HCT116 cells at 30 uM by MTS assay relative to control; type: functional; how it was run: as §1
[13] = test system: A549; experiment: Cell cycle arrest in human A549 cells assessed as accumulation at G2/M phase after 24 hrs by propidium iodide staining based flow cytometry; type: functional
[14] = test system: A549; experiment: Cell cycle arrest in human A549 cells assessed as accumulation at G0/G1 phase at 0.5 times cytotoxic IC50 after 24 hrs by propidium iodide staining based flow cytometry (reference value: 46.39 +/- 1.75%); type: functional
[15] = test system: A549; experiment: Activation of spindle assembly checkpoint in human A549 cells assessed as mitotic index by measuring cells positive for histone H3 phosphorylation at Ser10 residue at cytotoxic IC50 after 16 hrs by FITC staining based immunofluorescence assay (reference value: 3.23 +/- 0.15); type: functional
[16] = test system: HeLa; experiment: Cytotoxicity against human HeLa cells at 30 uM by MTS assay; type: functional, cell-based
[17] = test system: MCF7; experiment: Cytotoxicity against human MCF7 cells at 30 uM by MTS assay; type: functional, cell-based
[18] = test system: A549; experiment: Induction of DNA damage in human A549 cells assessed as gamma-H2AX foci formation after 12 hrs by DAPI staining based immunofluorescence assay; type: functional, cell-based
How it was run: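 A549 cells treated 12 h, with camptothecin (2 μM, 2 h) and DMSO as comparators. Cells fixed and immunostained with mouse monoclonal anti-γ-H2AX, nuclei counterstained with DAPI, foci examined by immunofluorescence.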

[19] = test system: A549; experiment: Activation of spindle assembly checkpoint in human A549 cells assessed as mitotic index by measuring cells positive for histone H3 phosphorylation at Ser10 residue at cytotoxic IC50 after 4 hrs by FITC staining based immunofluorescence assay (reference value: 3.3 +/- 0.17); type: functional
[20] = test system: HCT-116; experiment: Cytotoxicity against human HCT116 cells by MTS assay; type: functional, cell-based; how it was run: as §1
[21] = test system: A549; experiment: Cell cycle arrest in human A549 cells assessed as accumulation at G2/M phase at 0.5 times cytotoxic IC50 after 24 hrs by propidium iodide staining based flow cytometry (reference value: 20.95 +/- 0.8%); type: functional
[22] = test system: A549; experiment: Activation of spindle assembly checkpoint in human A549 cells assessed as mitotic index by measuring cells positive for histone H3 phosphorylation at Ser10 residue at cytotoxic IC50 after 8 hrs by FITC staining based immunofluorescence assay (reference value: 3.17 +/- 0.15); type: functional
[23] = test system: A549; experiment: Cell cycle arrest in human A549 cells assessed as accumulation at G0/G1 phase at cytotoxic IC50 after 24 hrs by propidium iodide staining based flow cytometry (reference value: 46.39 +/- 1.75%); type: functional
[24] = test system: HT-29; experiment: Cytotoxicity against human HT-29 cells at 30 uM by MTS assay; type: functional, cell-based
[25] = test system: A549; experiment: Activation of spindle assembly checkpoint in human A549 cells assessed as cells positive for histone H3 phosphorylation at Ser10 residue by measuring mitotic cell population at cytotoxic IC50 after 16 hrs by propidium iodide staining based flow cytometry (reference value: 6.9%); type: functional
[26] = test system: A549; experiment: Cell cycle arrest in human A549 cells assessed as accumulation at G2/M phase at cytotoxic IC50 after 24 hrs by propidium iodide staining based flow cytometry (reference value: 20.95 +/- 0.8%); type: functional
[27] = test system: A549; experiment: Cell cycle arrest in human A549 cells assessed as accumulation at G2/M phase at 1.5 times cytotoxic IC50 after 24 hrs by propidium iodide staining based flow cytometry (reference value: 20.95 +/- 0.8%); type: functional
[28] = species on record: Sus scrofa; experiment: Inhibition of porcine tubulin polymerization after 60 mins by spectrometric method
How it was run: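 Purified tubulin was incubated at 37 °C with compound at 5, 10 or 20 μM, with DMSO as vehicle. Polymerization was followed as the rise in absorbance at 340 nm over 60 min. Taxol (10 μM) and nocodazole (10 μM) served as controls. Three independent experiments were run.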

[29] = test system: A549; experiment: Cell cycle arrest in human A549 cells assessed as accumulation at S phase at 1.5 times cytotoxic IC50 after 24 hrs by propidium iodide staining based flow cytometry (reference value: 32.37 +/- 1.23%); type: functional
[30] = test system: A549; experiment: Cell cycle arrest in human A549 cells assessed as accumulation at S phase at 0.5 times cytotoxic IC50 after 24 hrs by propidium iodide staining based flow cytometry (reference value: 32.37 +/- 1.23%); type: functional
[31] = test system: A549; experiment: Activation of spindle assembly checkpoint in human A549 cells assessed as cells positive for histone H3 phosphorylation at Ser10 residue by measuring mitotic cell population at cytotoxic IC50 after 8 hrs by propidium iodide staining based flow cytometry (reference value: 6.9%); type: functional
[32] = test system: MDA-MB-231; experiment: Cytotoxicity against human MDA-MB-231 cells at 30 uM by MTS assay; type: functional, cell-based
[33] = test system: A549; experiment: Activation of spindle assembly checkpoint in human A549 cells assessed as cells positive for histone H3 phosphorylation at Ser10 residue by measuring mitotic cell population at cytotoxic IC50 after 4 hrs by propidium iodide staining based flow cytometry (reference value: 6.9%); type: functional
[34] = test system: A549; experiment: Induction of DNA damage in human A549 cells assessed as increase in CHK1 phosphorylation level after 12 hrs by immunoblot analysis; type: functional, cell-based
How it was run: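 A549 cells treated 12 h, with camptothecin (2 μM, 2 h) and DMSO as comparators. Total lysates immunoblotted for γ-H2AX and pS345 CHK1.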

[35] = test system: A549; experiment: Cytotoxicity against human A549 cells at 30 uM by MTS assay relative to control; type: functional; how it was run: as §1
[36] = test system: A549; experiment: Induction of DNA damage in human A549 cells assessed as gamma-H2AX foci formation at 2 uM after 2 hrs by DAPI staining based immunofluorescence assay; type: functional, cell-based
How it was run: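 A549 cells were treated for 2 h with DMSO as diluent, then fixed. Cells were immunostained with a mouse monoclonal anti-γ-H2AX antibody, with DAPI as DNA counterstain, and γ-H2AX foci were scored by immunofluorescence.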

[37] = test system: A549; experiment: Induction of DNA damage in human A549 cells assessed as increase in gamma-H2AX level at 2 uM after 2 hrs by immunoblot analysis; type: functional, cell-based
How it was run: (§2)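 A549 cells were treated for 2 h with DMSO as diluent. Total cell lysates were run on 12% SDS-PAGE and transferred to PVDF. Membranes were blocked in PBST with 5% BSA and immunoblotted for γ-H2AX and pS345 CHK1, with HRP secondary detection.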

[38] = test system: A549; experiment: Induction of DNA damage in human A549 cells assessed as increase in CHK1 phosphorylation level at 2 uM after 2 hrs by immunoblot analysis; type: functional, cell-based; how it was run: as §2

O=C(O)CCCC[C@@H]1SC[C@@H]2NC(=O)N[C@@H]21
Activity [1]: inactive
Activity [2]: inactive

Cc1cc2c(=O)[nH]c(CSC(=S)NCc3ccc(C#N)cc3)nc2s1
Activity [3]: 19.85%
IC50 [4]: 4.78 µM
Activity [5]: 6.9%
Activity [6]: Active
IC50 [7]: 7.31 µM
Activity [8]: Active
Activity_index [9]: 6.63
Activity [10]: inactive
Activity [11]: 17%
Activity [12]: >=50%
Activity [13]: Dose-dependent effect
Activity [14]: 43.91%
Activity_index [15]: 19.17
Activity [16]: inactive
Activity [17]: inactive
Activity [18]: inactive
Activity_index [19]: 9.67
IC50 [20]: 22.6 µM
Activity [21]: 23.59%
Activity_index [22]: 15.6
Activity [23]: 24.24%
Activity [24]: inactive
Activity [25]: 19.5%
Activity [26]: 55.74%
Activity [27]: 61.89%
inhibition [28]: Dose-dependent effect
Activity [29]: 18.45%
Activity [30]: 30.89%
Activity [31]: 13.7%
Activity [32]: inactive
Activity [33]: 10.2%
Activity [34]: inactive
Activity [35]: >=50%

O=c1[nH]cc(F)c(=O)[nH]1 [FLUOROURACIL]
Activity [3]: 59.27%
Activity [23]: 29.61%
Activity [26]: 8.9%

Cc1cc2c(=O)[nH]c(CN(CCCNC(=O)CCCC[C@@H]3SC[C@@H]4NC(=O)N[C@@H]43)Cc3ccc(C#N)cc3)nc2s1
Activity [1]: inactive
Activity [2]: inactive

Cc1cc2c(=O)[nH]c(CSC(=S)NCc3ccccc3)nc2s1
IC50 [4]: 29.5 µM
Activity [12]: >=50%
Activity [16]: inactive
Activity [17]: inactive
IC50 [20]: > 30 µM
Activity [24]: inactive
Activity [32]: inactive
Activity [35]: >=50%

Cc1cc2c(=O)[nH]c(CSC(=S)NCc3ccco3)nc2s1
IC50 [4]: > 30 µM
Activity [12]: >=50%
Activity [16]: inactive
Activity [17]: inactive
IC50 [20]: 29.8 µM
Activity [24]: inactive
Activity [32]: inactive
Activity [35]: >=50%

CC[C@@]1(O)C(=O)OCc2c1cc1n(c2=O)Cc2cc3ccccc3nc2-1
Activity [36]: Active
Activity [37]: Active
Activity [38]: Active

Cc1cc2c(=O)[nH]c(CSC(=S)NCc3ccc(F)cc3)nc2s1
IC50 [4]: 18.9 µM
Activity [12]: >=50%
Activity [16]: inactive
Activity [17]: inactive
IC50 [20]: 28.7 µM
Activity [24]: inactive
Activity [32]: inactive
Activity [35]: >=50%

Cc1ccc(CNC(=S)SCc2nc3sc(C)cc3c(=O)[nH]2)cc1
IC50 [4]: 26.5 µM
Activity [12]: >=50%
Activity [16]: inactive
Activity [17]: inactive
IC50 [20]: 28 µM
Activity [24]: inactive
Activity [32]: inactive
Activity [35]: >=50%

Cc1cc2c(=O)[nH]c(CSC(=S)NCc3ccc(Cl)cc3)nc2s1
IC50 [4]: 11.3 µM
Activity [12]: >=50%
Activity [16]: inactive
Activity [17]: inactive
IC50 [20]: 25.1 µM
Activity [24]: inactive
Activity [32]: inactive
Activity [35]: >=50%
